Shown are actives, neighbours in structure and some others; about 2.4% of the full set was active somewhere.
INS-1E GSIS act: GLuc luminescence reporter in INS-1E cells, primary screen for activators of glucose-dependent secretion of insulin | AID 743287, 2014 | hit rate 0.61% among 370,000 | INS-1E GLuc reporter insulin secretion, 2-3 h | activation, % at 16.6 µM;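 active means lowest replicate activation of at least 40%, so every replicate reaches that level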;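 further: 0% = median of neutral control wells and 100% = median of IBMX positive control wells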
Rtt109 Vps75: inhibitors of C. albicans Rtt109/Vps75 HAT, primary screen, biochemical, ThioGlo CoA-SH fluorescence, plate reader. Histone acetyltransferase RTT109 (Candida albicans (strain SC5314 / ATCC MYA-2876)), …. purified Rtt109/Vps75, 4 h. inhibition, % at 34.9 µM. hit rate 0.16% among 330,000. AID 540336, 2011;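 active means inhibition of at least 50% in every replicate; inconclusive means best replicate reaches 50% inhibition but some replicates fall short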
Target sequence (Q5AAJ8 whole entry, looked up): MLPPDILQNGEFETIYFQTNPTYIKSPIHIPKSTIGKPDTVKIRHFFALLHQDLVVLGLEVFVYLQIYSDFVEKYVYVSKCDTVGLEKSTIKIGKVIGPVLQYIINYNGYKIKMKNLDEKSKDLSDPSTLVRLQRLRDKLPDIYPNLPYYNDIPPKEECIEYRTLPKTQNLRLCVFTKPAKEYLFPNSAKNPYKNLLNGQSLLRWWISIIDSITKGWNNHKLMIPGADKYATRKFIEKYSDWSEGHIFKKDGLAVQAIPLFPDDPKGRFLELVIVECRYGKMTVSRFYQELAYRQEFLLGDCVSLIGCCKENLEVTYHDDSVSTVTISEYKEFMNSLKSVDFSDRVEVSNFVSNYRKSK
Cneo AK release: Cryptococcus neoformans cell lysis inducers, primary screen, AK release luminescence, single concentration. C. neoformans lysis, adenylate kinase release luminescence, 4 h; normalised: neutral wells 0, clomiphene wells 100. lysis activity, % at 15 µM. hit rate 0.2% among 360,000;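 active means mean lysis activity across replicates of at least 80%, whatever share of replicates individually reach that level; inactive means mean lysis activity below 80%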
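Material – Cryptococcus neoformans yeast cells · Quantity – 5 × 10^6 yeast cells/mL · Buffer or medium – YPD medium · Compound – single dose · Timing – 4 h static compound exposure, 37 °C, read 1 h post-reagent · Signal – adenylate kinase release luminescence · Read-out basis – lysis from increased AK signal · Benchmarks – Clomiphene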
Env fusion inh: inhibitors of HIV-1 Env-driven cell-cell fusion, primary screen, HeLa-JRFL effector, CEM21 target cells, luciferase. inhibition, % at 12.3 µM. hit rate 1.1% among 360,000. AID 651610, 2012;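 active means mean replicate inhibition score of at least 50 and every replicate individually at or above 50; inconclusive means only one of the two criteria met; inactive means mean below 50 and not all replicates reaching 50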;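 further: 0% = plate neutral controls and 100% = maraviroc near 300 nM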
dFosB act-1: activators of delta FosB homodimer, primary screen, biochemical, fluorescence polarization, TAMRA-CDK5 oligo, single point; Protein FosB (Mus musculus), P13346; purified delta FosB; percent of positive-control signal above neutral wells; activation, % at 25 µM; hit rate 0.99% among 340,000; AID 493131, 2011;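 active means mean activation above about 17%, with every replicate also reaching it, limit read from the data, passing the limit was not always enough; inconclusive means only one of the two conditions met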
Target sequence (P13346 whole entry, looked up): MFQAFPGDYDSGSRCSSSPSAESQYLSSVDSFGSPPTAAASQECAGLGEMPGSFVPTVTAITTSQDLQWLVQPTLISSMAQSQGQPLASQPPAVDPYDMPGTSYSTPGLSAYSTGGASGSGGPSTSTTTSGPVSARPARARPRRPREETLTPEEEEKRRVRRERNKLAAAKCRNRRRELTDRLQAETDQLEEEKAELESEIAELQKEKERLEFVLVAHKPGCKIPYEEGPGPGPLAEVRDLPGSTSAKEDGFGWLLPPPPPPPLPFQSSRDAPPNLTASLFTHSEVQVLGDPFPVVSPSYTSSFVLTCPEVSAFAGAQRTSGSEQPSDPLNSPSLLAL
miR-122 sensor: miR-122 Renilla sensor signal increase in Huh7, primary screen, miR-122 inhibitor project, cell-based, single point, plate reader; Huh7 miR-122 Renilla luciferase sensor, 48 h; neutral wells = 0, positive control = 100; activation (reporter increase), % at 12.5 µM; hit rate 0.3% among 340,000;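 active means mean replicate activation score at least 90 and every replicate individually at or above 90; inconclusive means only one of the two criteria met; inactive means neither criterion met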;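 further: higher luciferase means less miR-122 activity so hits act as miR-122 inhibitors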
dFosB act-2: activators of mouse delta FosB DNA binding, confirmation, biochemical, fluorescence polarization, TAMRA-CDK5 oligo, cherry-picked samples. shares compounds with dFosB act-1. purified delta FosB; normalised: neutral wells 0, positive control 100. activation, % at 24.9 µM. 2,400 tested, under 10 active;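 active means highest replicate activation at or above 34% and every replicate reaching that threshold; inconclusive means meets only one of the two criteria; inactive means meets neither criterion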;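 further: higher polarization means more probe DNA bound by delta FosB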
* hit, by the source's call; ? = inconclusive; . = not tested or not shown; [ ] = remark or other dose.

SMILES	INS-1E GSIS act	Rtt109 Vps75	Cneo AK release	Env fusion inh	dFosB act-1	miR-122 sensor	dFosB act-2
O=C(CSc1ccc(-c2nc3ccccc3[nH]2)cn1)Nc1ccc2c(c1)OCCO2	.	4.8	-1.0	.	40.2*	10.3	5.8
Cc1ccccc1OCc1nc(-c2ccc(NC(=O)c3ccc4c(c3)OCO4)cc2)no1	.	-3.5	0.2	.	19.3*	-6.7	0.2
COc1ccc2nc(N(CCN(C)C)C(=O)/C=C/c3cccs3)sc2c1	-32.8	-3.6	.	-1.0	42.1*	.	-8.0
COc1ccc([N+](=O)[O-])cc1NC(=O)c1ccc(Br)s1	-7.1	-7.4	2.8	10.9	58.7*	-10.9	4.2
C[C@@H](NC(=O)C[C@H]1C[C@H]2c3cc(NC(=O)CN(C)C)ccc3O[C@H]2[C@H](CO)O1)c1ccccc1	0.1	.	0.7	8.6[16.7 µM]	.	-1.9[16.7 µM]	.
COc1ccc(S(=O)(=O)N2CCC3(CC2)CN(Cc2ccncc2)[C@H](CO)c2[nH]c4cc(OC)ccc4c23)cc1	30.9	.	.	.	.	.	.
O=c1cc(NCc2ccc3c(c2)OCO3)[nH]c(=O)n1-c1ccc(Cl)cc1	10.9	-6.6	-0.9	0.4	19.6*	-5.3	2.2
Cc1ccc(-n2c(SCC(=O)Nc3nccs3)nc3c(c2=O)SCC3)cc1	82.4*	0.7	0.3	-64.5	38.2*	-1.3	0.6
COCC(=O)N1CC2(C1)CN(Cc1cccc(OC)c1)[C@H](CO)c1[nH]c3cc(OC)ccc3c12	4.5	.	.	.	.	.	.
COc1ccc(C(=O)Nc2ccc(Oc3nc(C)nc4sc(-c5ccccc5)cc34)cc2)cc1OC	-2.0	-9.4	-0.4	-12.0	33.6*	6.5	-0.9
COc1cc2ccccc2cc1C(=O)N(CCN(C)C)c1nc2c(C)cccc2s1	-20.3	1.3	2.1	32.6	28.6*	3.5	5.6
O=C(C1CC1)N1CC[C@H]2[C@H](CO)Nc3ccc(-c4cccc(F)c4)cc3[C@H]21	-13.6	.	-4.5	.	.	7.1[16.7 µM]	.
Cc1ccc(C)c(OCc2cc(C(=O)NC3CCN(Cc4ccccc4)CC3)no2)c1	-47.9	-1.2	.	10.6	21.9*	-18.3	3.5
CCCNC(=O)c1c(NC(=O)C2COc3ccccc3O2)sc2c1CCCC2 (configuration not stated)	.	-2.6	0.6	.	-3.8	.	.
COc1ccccc1CN1[C@H](CO)[C@H]2c3ccccc3N(C(=O)C3CCCCC3)C[C@H]21	1.2	.	5.0	.	.	14.3[16.7 µM]	.
CO[C@@H]1CN(C)C(=O)c2ccc(NC(=O)c3ccno3)cc2OC[C@@H](C)NC[C@@H]1C	-3.8	.	.	.	.	.	.
Cc1ccc(S(=O)(=O)Oc2ccccc2)cc1	17.6	0.8	.	-29.0	-10.8	0.8	.
OC[C@H]1[C@H](c2ccc(-c3cccnc3)cc2)[C@H]2CN(CC3CCOCC3)CCCCN21	.	.	0.0	.	.	4.0[16.7 µM]	.
CC(Sc1nc(-c2ccccc2)cc(C(F)(F)F)n1)C(=O)N1CCCCC1 (configuration not stated)	.	6.4	-3.0	.	-13.9	-0.2	.
CS(=O)(=O)c1ccc2nc(NC(=O)c3ccc(NS(=O)(=O)c4ccc(F)c(F)c4)cc3)sc2c1	3.0	-0.8	-5.2	-10.6	35.5*	31.1	-0.6
Cc1cccc(NC(=O)CSc2nsc(SCC(=O)Nc3cccc(C)c3)c2C#N)c1	0.6	-2.9	.	6.8	3.9	.	.
C=C1CCN([C@@H](C)C(=O)OCc2cccc(C)c2)S(=O)(=O)c2ccccc21	-15.2	-2.4	1.5	25.3	-2.7	-2.1	.
O=C(/C=C/c1ccc2c(c1)OCO2)Nc1ccc(Cl)cn1	-6.7	.	.	-491.7	102.7*	.	-0.8
O=C(N/N=C/c1cccc2nccnc12)c1ccccc1O	-3.8	21.1	.	-2.0	23.2*	-10.2	-3.9
CCCN(C)C[C@H]1Oc2ncc(C#CC3CC3)cc2C(=O)N([C@H](C)CO)C[C@@H]1C	-5.6	.	.	-7.5[16.7 µM]	.	-2.9[16.7 µM]	.
SMILES	INS-1E GSIS act	Rtt109 Vps75	Cneo AK release	Env fusion inh	dFosB act-1	miR-122 sensor	dFosB act-2
COc1ccc2nc(NC(=O)C3CCCN(S(=O)(=O)c4cccc5nsnc45)C3)sc2c1 (configuration not stated)	-42.5	0.3	-1.0	.	24.6*	1.6	-1.4
O=C1O[C@H](c2ccccc2)[C@H](c2ccccc2)N2[C@H]1[C@@H](C(=O)N1CCCCCCC1)[C@]1(C(=O)Nc3ccc(C#CC4=CCCCC4)cc31)[C@H]2c1ccc(O)cc1	.	.	30.9	12.9[16.7 µM]	.	.	.
COc1ccccc1-c1cn(CC[C@H]2CC[C@@H](NC(=O)Cc3ccccn3)[C@H](CO)O2)nn1	-4.4	.	-3.0	-14.8[16.7 µM]	.	.	.
CC(C)NC(=O)Nc1cccc2c1O[C@@H](CN(C)C)[C@@H](C)CN(C)C2=O	-17.3	.	.	.	.	.	.
CCC(C)(C)C1CCC2(CC1)NC(=O)N(CC(=O)Nc1nc(-c3ccc(C)cc3)cs1)C2=O (configuration not stated)	.	-15.7	-3.9	.	34.5*	-1.1	5.5
O=c1c(Cc2ccccc2)c(O)ccn1Cc1ccc2c(c1)OCO2	11.3	-5.6	.	-22.2	37.5*	.	5.9
COc1ccc(-c2ccc([C@H]3[C@H](C#N)N(C(=O)NC4CCCC4)[C@H]3CO)cc2)cc1	.	.	-0.2	-0.9[16.7 µM]	.	.	.
CC(C)CCNC(=O)CCC(=O)NNc1nc2ccccc2c2nc(-c3ccccc3)nn12	-6.8	3.5	1.4	-45.6	55.5*	-4.9	5.6
O=C(NCc1csc2ccc(Cl)cc12)Nc1cccc2ccccc12	3.5	-9.0	.	-2.4	44.4*	.	1.5
O=C(Cc1ccccc1)NC(NC(=S)Nc1cc(Cl)ccc1Cl)C(Cl)(Cl)Cl (configuration not stated)	.	4.5	1.8	-354.0	22.0*	-3.8	-0.2
O=S(=O)(NCC1CCCO1)c1ccc(-c2ccc(S(=O)(=O)NCC3CCCO3)cc2)cc1 (configuration not stated)	0.7	-4.3	.	?	-7.8	13.4	.
C[C@H]1CN([C@@H](C)CO)S(=O)(=O)c2ccc(C#CC3CC3)cc2O[C@@H]1CN(C)CC1CCOCC1	-4.1	.	8.3	-0.1[16.7 µM]	.	24.8[16.7 µM]	.
C[C@@H]1CCCCO[C@H](CN(C)C(=O)Nc2ccc(F)cc2)[C@H](C)CN([C@@H](C)CO)C(=O)c2cc(NC(=O)Nc3ccc(C(F)(F)F)cc3)ccc2O1	-11.1	.	1.2	3.4[16.7 µM]	.	-3.6[16.7 µM]	.
O=C(Cn1nnc(-c2ccc(F)cc2)n1)Nc1ccc2c(c1)OCCO2	13.9	.	.	4.5	35.9*	.	5.6
